Tested on: Spodoptera litura
Experiment: Antifeedant activity against Spodoptera litura F. by choice leaf disk assay
Assay type: functional
How it was run: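 Antifeedant value calculated from the rate of leaf consumption. A straight line was fitted to the bioassay points to obtain the ED50.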

SMILES | ED50 [umol/cm2]
COc1c(O)cc2oc(-c3ccccc3)cc(=O)c2c1O [OROXYLIN A] | >10
COc1c(O)cc(O)c2c(=O)cc(-c3ccccc3)oc12 [WOGONIN] | 2
COc1cc2oc(C)cc(=O)c2c(OC)c1OC | 0.41
COc1cc(O)c2c(=O)cc(-c3ccccc3)oc2c1O [ISOWOGONIN] | >10
O=c1cc(-c2ccccc2)oc2cc(O)c(O)c(O)c12 [BAICALEIN] | 0.96
COc1ccc2c(=O)cc(-c3ccccc3)oc2c1 [7-METHOXYFLAVONE] | 0.059
COc1cc(OC)c2c(=O)cc(C)oc2c1 | >10
O=c1ccoc2ccccc12 [CHROMONE] | 0.168
COc1ccc(-c2cc(=O)c3c(OC)c(OC)c(OC)c(OC)c3o2)cc1OC [NOBILETIN] | 5.6
O=c1cc(-c2ccccc2)oc2cc(O)ccc12 [7-HYDROXYFLAVONE] | >10
COc1ccc2c(=O)cc(C)oc2c1 | >10
COc1ccc2oc(-c3ccccc3)cc(=O)c2c1 [6-METHOXYFLAVONE] | 0.15
O=c1cc(-c2ccc(O)c(O)c2)oc2cc(O)cc(O)c12 [LUTEOLIN] | >10
O=c1cc(-c2ccccc2)oc2cc(O)cc(O)c12 [CHRYSIN] | 2.5
O=c1cc(-c2ccccc2)oc2c(O)c(O)cc(O)c12 [NORWOGONIN] | 1.52
COc1ccc(-c2oc3c(OC)c(OC)c(OC)c(O)c3c(=O)c2OC)cc1 [5-HYDROXYAURANETIN] | 0.11
Cc1ccc2oc(-c3ccccc3)cc(=O)c2c1 [6-METHYLFLAVONE] | 0.035
COc1ccc(-c2cc(=O)c3c(OC)c(OC)c(OC)c(OC)c3o2)cc1 [TANGERETIN] | 0.28
O=c1cc(-c2ccccc2)oc2ccc(O)cc12 [6-HYDROXYFLAVONE] | >10
O=c1cc(-c2ccc(O)cc2)oc2cc(O)cc(O)c12 [APIGENIN] | >10
COc1ccc2c(=O)ccoc2c1 [7-METHOXYCHROMONE] | 0.096
O=c1cc(-c2ccccc2)oc2ccccc12 [FLAVONE] | 0.11
COc1cc2oc(-c3ccccc3)cc(=O)c2c(O)c1OC [MOSLOFLAVONE] | >10
Cc1ccc2c(=O)cc(C)oc2c1 [2,7-DIMETHYLCHROMONE] | 0.102

— ChEMBL document CHEMBL3045020, “Insect antifeedant activity of flavones and chromones against Spodoptera litura” (2003)
